Experimental data: ChEMBL document CHEMBL3352220, “Design, synthesis, anticancer activity and docking studies of novel 4-morpholino-7,8-dihydro-5H-thiopyrano[4,3-d]pyrimidine derivatives as mTOR inhibitors” (Bioorg Med Chem, 2014)

Target: T1, Serine/threonine-protein kinase mTOR (Homo sapiens, UniProt P42345)
Assay: Inhibition of mTOR kinase (unknown origin) after 1 hr by TR-FRET assay
Settings: not given

| SMILES | IC50 [µM] |
| --- | --- |
| COc1cc(/C=N/Nc2nc(N3CCOCC3)nc(N3CCOCC3)n2)cc(OC)c1O | 1.37 |
| Oc1ccc(/C=N/Nc2nc3c(c(N4CCOCC4)n2)CSCC3)cc1Br | 1.94 |
| Oc1c(Br)cc(/C=N/Nc2nc3c(c(N4CCOCC4)n2)CSCC3)cc1Br | 2.67 |
| O=S1(=O)CCc2nc(N/N=C/c3cc(Br)c(O)c(Br)c3)nc(N3CCOCC3)c2C1 | 6.93 |
| COc1cc(/C=N/Nc2nc3c(c(N4CCOCC4)n2)CS(=O)(=O)CC3)cc(OC)c1O | 2.2 |
| COc1cc(/C=N/Nc2nc3c(c(N4CCOCC4)n2)CSCC3)cc(OC)c1O | 0.8 |

Target: Phosphatidylinositol 4,5-bisphosphate 3-kinase catalytic subunit alpha isoform (Homo sapiens) (UniProt P42336)
Sequence (P42336 whole entry, canonical isoform): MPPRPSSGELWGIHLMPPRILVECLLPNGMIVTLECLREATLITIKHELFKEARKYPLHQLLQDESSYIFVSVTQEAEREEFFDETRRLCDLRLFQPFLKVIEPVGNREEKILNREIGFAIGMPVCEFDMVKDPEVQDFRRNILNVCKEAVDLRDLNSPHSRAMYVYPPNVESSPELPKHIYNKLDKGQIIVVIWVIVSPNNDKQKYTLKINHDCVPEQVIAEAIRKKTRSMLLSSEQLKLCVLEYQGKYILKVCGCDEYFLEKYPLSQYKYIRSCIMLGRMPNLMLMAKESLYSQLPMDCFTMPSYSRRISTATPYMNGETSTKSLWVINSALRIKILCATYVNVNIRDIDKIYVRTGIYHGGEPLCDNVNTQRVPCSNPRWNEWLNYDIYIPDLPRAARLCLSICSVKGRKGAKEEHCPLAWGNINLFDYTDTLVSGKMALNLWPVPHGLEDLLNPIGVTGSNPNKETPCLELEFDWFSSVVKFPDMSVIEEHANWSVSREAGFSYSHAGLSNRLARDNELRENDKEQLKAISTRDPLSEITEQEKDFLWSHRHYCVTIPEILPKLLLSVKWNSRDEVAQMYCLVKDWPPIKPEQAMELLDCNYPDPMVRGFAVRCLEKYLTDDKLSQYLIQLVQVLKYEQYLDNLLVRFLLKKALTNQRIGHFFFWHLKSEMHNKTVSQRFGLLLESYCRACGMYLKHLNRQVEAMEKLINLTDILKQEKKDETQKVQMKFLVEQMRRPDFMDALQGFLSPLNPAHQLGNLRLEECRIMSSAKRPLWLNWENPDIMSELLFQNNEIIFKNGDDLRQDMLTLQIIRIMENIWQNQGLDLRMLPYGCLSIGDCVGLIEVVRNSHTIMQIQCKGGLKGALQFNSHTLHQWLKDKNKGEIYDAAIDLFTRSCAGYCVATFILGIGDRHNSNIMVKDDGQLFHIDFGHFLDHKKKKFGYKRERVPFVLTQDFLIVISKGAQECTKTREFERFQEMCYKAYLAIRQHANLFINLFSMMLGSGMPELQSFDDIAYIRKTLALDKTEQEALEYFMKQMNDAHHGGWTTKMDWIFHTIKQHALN
Assay: Inhibition of PI3K-alpha (unknown origin) using l-alpha-phosphatidylinositol as substrate at 10 uM after 60 mins by luminescence assay
Settings: not given

| SMILES | inhibition [%] |
| --- | --- |
| Oc1ccc(/C=N/Nc2nc3c(c(N4CCOCC4)n2)CSCC3)cc1Br | 18.8 |
| Oc1c(Br)cc(/C=N/Nc2nc3c(c(N4CCOCC4)n2)CSCC3)cc1Br | 21.6 |
| O=S1(=O)CCc2nc(N/N=C/c3cc(Br)c(O)c(Br)c3)nc(N3CCOCC3)c2C1 | 24.9 |
| COc1cc(/C=N/Nc2nc3c(c(N4CCOCC4)n2)CS(=O)(=O)CC3)cc(OC)c1O | 6.2 |
| COc1cc(/C=N/Nc2nc3c(c(N4CCOCC4)n2)CSCC3)cc(OC)c1O | 12 |

Test system: not listed separately
Assay: Cytotoxicity against human H460 cells after 72 hrs by MTT assay
Assay type: functional, cell-based
Settings: NCI-H460, 72 h
Method in brief: (§1)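 Cells grown in MEM with 10% FBS; ~4 × 10³ cells/well plated and held 24 h at 37 °C, 5% CO2. Compounds added at indicated final concentrations for 72 h. MTT added, 4 h at 37 °C; formazan dissolved in DMSO, absorbance read at 492 nm against 630 nm reference. Tested three times per cell line; inhibition rates or IC50 averaged from two determinations.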

| SMILES | IC50 [µM] |
| --- | --- |
| COc1cc(/C=N/Nc2nc(N3CCOCC3)nc(N3CCOCC3)n2)cc(OC)c1O | 9.52 |
| Oc1ccc(/C=N/Nc2nc3c(c(N4CCOCC4)n2)CSCC3)cc1Br | 10.8 |
| COc1cc(/C=N/Nc2nc3c(c(N4CCOCC4)n2)CSCC3)cc(OC)c1O | 7.43 |

Test system: not listed separately
Assay: Cytotoxicity against human PC3 cells after 72 hrs by MTT assay
Assay type: functional, cell-based
Settings: PC-3, 72 h
Method in brief: as §1

| SMILES | IC50 [µM] |
| --- | --- |
| COc1cc(/C=N/Nc2nc(N3CCOCC3)nc(N3CCOCC3)n2)cc(OC)c1O | 16.3 |
| Oc1ccc(/C=N/Nc2nc3c(c(N4CCOCC4)n2)CSCC3)cc1Br | 14.4 |
| Oc1c(Br)cc(/C=N/Nc2nc3c(c(N4CCOCC4)n2)CSCC3)cc1Br | > 20 |
| O=S1(=O)CCc2nc(N/N=C/c3cc(Br)c(O)c(Br)c3)nc(N3CCOCC3)c2C1 | > 20 |
| COc1cc(/C=N/Nc2nc3c(c(N4CCOCC4)n2)CS(=O)(=O)CC3)cc(OC)c1O | > 20 |
| COc1cc(/C=N/Nc2nc3c(c(N4CCOCC4)n2)CSCC3)cc(OC)c1O | 11.9 |

Target: T1, Serine/threonine-protein kinase mTOR
Assay: Selectivity ratio of BMCL-200908069-1 IC50 to compound IC50 for mTOR kinase (unknown origin)
Settings: not given

| SMILES | Ratio IC50 |
| --- | --- |
| COc1cc(/C=N/Nc2nc3c(c(N4CCOCC4)n2)CSCC3)cc(OC)c1O | 1.71 |

Test system: not listed separately
Assay: Selectivity ratio of BMCL-200908069-1 IC50 to compound IC50 for human H460 cells
Assay type: functional
Settings: not given

| SMILES | Ratio IC50 |
| --- | --- |
| COc1cc(/C=N/Nc2nc3c(c(N4CCOCC4)n2)CSCC3)cc(OC)c1O | 1.28 |

Test system: PC-3
Assay: Selectivity ratio of BMCL-200908069-1 IC50 to compound IC50 for human PC3 cells
Assay type: functional
Settings: not given

| SMILES | Ratio IC50 |
| --- | --- |
| COc1cc(/C=N/Nc2nc3c(c(N4CCOCC4)n2)CSCC3)cc(OC)c1O | 1.37 |
